Measurements published in the RNAGym collection of RNA variant scans (doi:10.1038/nmeth.2970).

B1: NELF-E aptamer (parent)
chain: CCCAACGACUGCCGAGCGAGAUUACGCUUGAGCGCCCCACUGAGGAUGCCCACGGGCGAUUGGGGCACGG

Variants of: B1
Assay: HiTS-RAP
Conditions: with NELF-E (Drosophila)
Summary of the method: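 Kd came from weighted Hill fits to the first binding curve, with intensities normalised to sequencing intensity and averaged per sequence, keeping only fits whose variance was below 1,000,000. That curve was imaged on an Illumina GAIIx flowcell, where sequenced aptamer DNA templates with a T7 promoter and ter site had been transcribed in situ by T7 RNA polymerase and halted by GST-Tus (30 minutes, 37°C). Before each image, clusters equilibrated for 30 minutes at room temperature with NELF-E-mOrange at 0.064 to 1000 nM in HEPES binding buffer.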

In order of rising Kd:
1. CCCAGCGACUGCCGAGCGAGAUCACGCUUGAGCGCCCCACUGAGGAUGCCCACGGGCGAUUGGGGCACGG [A5G U23C]  5.22 nM
2. CCCAGCGACUGCCGAGCGAGAUUACACUUGAGCGCCCCACUGAGGAUGCCCACGGGCGAUUGGGGCACGG [A5G G26A]  5.29 nM
3. CCCAGCGACUGCCGAGCGAGAUUACGCUUAAGCGCCCCACUGAGGAUGCCCACGGGCGAUUGGGGCACGG [A5G G30A]  5.43 nM
4. CCCAGCGACUGCCGAGCGAGAUAACGCUUGAGCGCCCCACUGAGGAUGCCCACGGGCGAUUGGGGCACGG [A5G U23A]  5.47 nM
5. CCCAUCGACUGCCGAGCGAGAUUACGCUUGAGCGCCCCACUGAGGAUGCCCACGGGCGAUUGGGGCACGG [A5U]  5.66 nM
6. CCCAGCGACUGCCGAGCGAGAUUACGCUUGAGCACCCCACUGAGGAUGCCCACGGGCGAUUGGGGCACGG [A5G G34A]  5.89 nM
7. CCCAUCGACUGCCGAGCGUGAUUACGCUUGAGCGCCCCACUGAGGAUGCCCACGGGCGAUUGGGGCACGG [A5U A19U]  6 nM
8. CCCAGCGACUGCCGAGCGAGAUGACGCUUGAGCGCCCCACUGAGGAUGCCCACGGGCGAUUGGGGCACGG [A5G U23G]  6.21 nM
9. CCCAGCGACUGCCGAGCGAGAUUACGCUUGAGCGCCCCACGGAGGAUGCCCACGGGCGAUUGGGGCACGG [A5G U41G]  6.23 nM
10. CCCAUCGGCUGCCGAGCGAGAUUACGCUUGAGCGCCCCACUGAGGAUGCCCACGGGCGAUUGGGGCACGG [A5U A8G]  6.23 nM
11. CCCAGCGACUGCCUAGCGAGAUUACGCUUGAGCGCCCCACUGAGGAUGCCCACGGGCGAUUGGGGCACGG [A5G G14U]  6.38 nM
12. CCCAUCGAGUGCCGAGCGAGAUUACGCUUGAGCGCCCCACUGAGGAUGCCCACGGGCGAUUGGGGCACGG [A5U C9G]  6.45 nM
13. CCCAUCGAUUGCCGAGCGAGAUUACGCUUGAGCGCCCCACUGAGGAUGCCCACGGGCGAUUGGGGCACGG [A5U C9U]  6.47 nM
14. CCCAGCGACUGCCAAGCGAGAUUACGCUUGAGCGCCCCACUGAGGAUGCCCACGGGCGAUUGGGGCACGG [A5G G14A]  6.54 nM
15. CCCAGCGACUGCCGAACGAGAUUACGCUUGAGCGCCCCACUGAGGAUGCCCACGGGCGAUUGGGGCACGG [A5G G16A]  6.56 nM
16. CCCAUCGACUGCCGAGCGAGUUUACGCUUGAGCGCCCCACUGAGGAUGCCCACGGGCGAUUGGGGCACGG [A5U A21U]  6.61 nM
17. CCCAGCGACUGCCGAGCGAGAUUACGCUUGAGCGCCCCACUGAGGAUGCCCACGGGCGAUUGGGUCACGG [A5G G65U]  6.76 nM
18. CCCAUCGUCUGCCGAGCGAGAUUACGCUUGAGCGCCCCACUGAGGAUGCCCACGGGCGAUUGGGGCACGG [A5U A8U]  6.78 nM
19. CCCAUCGACUGCCGAGCGAGAUUACGCUUGAGCGCCCCACUGAGGAUGCCCGCGGGCGAUUGGGGCACGG [A5U A52G]  7.25 nM
20. CCCAGCGACUGCCGAGCGAGAUUACUCUUGAGCGCCCCACUGAGGAUGCCCACGGGCGAUUGGGGCACGG [A5G G26U]  7.39 nM
21. CCCAGCGACUGCCGAUCGAGAUUACGCUUGAGCGCCCCACUGAGGAUGCCCACGGGCGAUUGGGGCACGG [A5G G16U]  7.42 nM
22. CCCAUCGACUGCCGAGCGGGAUUACGCUUGAGCGCCCCACUGAGGAUGCCCACGGGCGAUUGGGGCACGG [A5U A19G]  7.47 nM
23. CCCAGCGACUGCCGAGCGAGAUUACGCUUGAGCGCCCCACUGAGGAUGCCCACGUGCGAUUGGGGCACGG [A5G G55U]  7.72 nM
24. CCCAUCGACUGCCGAGCGAGGUUACGCUUGAGCGCCCCACUGAGGAUGCCCACGGGCGAUUGGGGCACGG [A5U A21G]  7.74 nM
25. CCCAUCGCCUGCCGAGCGAGAUUACGCUUGAGCGCCCCACUGAGGAUGCCCACGGGCGAUUGGGGCACGG [A5U A8C]  8.3 nM
26. CCCAUCGACUGCCGAGCGAGAUUACGCUUGAGCGCCCCGCUGAGGAUGCCCACGGGCGAUUGGGGCACGG [A5U A39G]  8.51 nM
27. CCCAGCGACUGCCGAGCGAGAUUACGCUUGAGCGCCCCACUGAGGAUGCCCACGAGCGAUUGGGGCACGG [A5G G55A]  11.2 nM
28. CCCAGCGACUGCCGAGCGAGAUUACGCUUGAGCGCCCCACUGAGGAUGCCCACGGGCGAUUGUGGCACGG [A5G G63U]  12.1 nM
29. CCCAGCGACUGCCGAGCGAGAUUACGCUUGAGCGCCCCACUGAGGAUACCCACGGGCGAUUGGGGCACGG [A5G G48A]  12.6 nM
30. CCCAGCGACUGCCGAGCGAGAUUACGCUUGAGCGCCCCACUGAGGAUGCCCACAGGCGAUUGGGGCACGG [A5G G54A]  12.9 nM
31. CCCAGCGACUGCCGAGCGAGAUUACGCUUGAGCGCCCCACUGAGGAUGCCCACGGGCGAUUGAGGCACGG [A5G G63A]  14.1 nM
32. CCCAUCGACUGCCGAGCGAGAUUACGCUUGAGCGCCCCACUGGGGAUGCCCACGGGCGAUUGGGGCACGG [A5U A43G]  15.1 nM
33. CCCAUCGACUGCCGAGCGAGAUUACGCUUGAGCGCCCCACUGAGGAUGCCCUCGGGCGAUUGGGGCACGG [A5U A52U]  18.4 nM
34. CCCAGCGACUGCCGAGCGAGAUUACGCUUGAGCGCCCCACAGAGGAUGCCCACGGGCGAUUGGGGCACGG [A5G U41A]  25 nM
35. CCCAUCGACUGCCGAGCGAGAUUACGCUUGAGCGCCCCUCUGAGGAUGCCCACGGGCGAUUGGGGCACGG [A5U A39U]  29.7 nM
36. CCCAUCGACUGCCGAGCGAGAUUACGCUUGAGCGCCCCACUGAGGAUGCCCACGGGCGGUUGGGGCACGG [A5U A59G]  81.5 nM
37. CCCAGCGACUGCCGAGCGAGAUUACGCUUGAGCGCCCCACCGAGGAUGCCCACGGGCGAUUGGGGCACGG [A5G U41C]  84.9 nM
38. CCCAUCGACUGCCGAGCGAGAUUACGCUUGAGCGCCCCACUGUGGAUGCCCACGGGCGAUUGGGGCACGG [A5U A43U]  99.1 nM
